Test results published in ChEMBL document CHEMBL1131459, “2-Substituted (2SR)-2-amino-2-((1SR,2SR)-2-carboxycycloprop-1-yl)glycines as potent and selective antagonists of group II metabotropic glutamate receptors. 1. Effects of alkyl, arylalkyl, and diarylalkyl substitution” (J Med Chem, 1998).

What was measured:
[1] = Inhibitory activity for Group II Metabotropic glutamate receptor in rat forebrain membranes by using [3H]glutamate radioligand; assay type: cell membranes, Membrane
Outline: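 Displacement of [³H]glutamic acid binding in rat forebrain membranes, an assay described as selective for group II mGluRs. Each compound was tested as a mixture of four isomers (two racemic diastereomers). Some values are the average of two determinations and some of three.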

[2] = molecular target: T1, Metabotropic glutamate receptor 2 (Homo sapiens, UniProt Q14416); test: Compound was tested its ability to block 1S,3R-ACPD-induced inhibition of forskolin stimulated cyclic-AMP in non-neuronal cell line expressing human Metabotropic glutamate receptor 2; Agonist; assay type: functional
T1 sequence (Q14416 whole entry): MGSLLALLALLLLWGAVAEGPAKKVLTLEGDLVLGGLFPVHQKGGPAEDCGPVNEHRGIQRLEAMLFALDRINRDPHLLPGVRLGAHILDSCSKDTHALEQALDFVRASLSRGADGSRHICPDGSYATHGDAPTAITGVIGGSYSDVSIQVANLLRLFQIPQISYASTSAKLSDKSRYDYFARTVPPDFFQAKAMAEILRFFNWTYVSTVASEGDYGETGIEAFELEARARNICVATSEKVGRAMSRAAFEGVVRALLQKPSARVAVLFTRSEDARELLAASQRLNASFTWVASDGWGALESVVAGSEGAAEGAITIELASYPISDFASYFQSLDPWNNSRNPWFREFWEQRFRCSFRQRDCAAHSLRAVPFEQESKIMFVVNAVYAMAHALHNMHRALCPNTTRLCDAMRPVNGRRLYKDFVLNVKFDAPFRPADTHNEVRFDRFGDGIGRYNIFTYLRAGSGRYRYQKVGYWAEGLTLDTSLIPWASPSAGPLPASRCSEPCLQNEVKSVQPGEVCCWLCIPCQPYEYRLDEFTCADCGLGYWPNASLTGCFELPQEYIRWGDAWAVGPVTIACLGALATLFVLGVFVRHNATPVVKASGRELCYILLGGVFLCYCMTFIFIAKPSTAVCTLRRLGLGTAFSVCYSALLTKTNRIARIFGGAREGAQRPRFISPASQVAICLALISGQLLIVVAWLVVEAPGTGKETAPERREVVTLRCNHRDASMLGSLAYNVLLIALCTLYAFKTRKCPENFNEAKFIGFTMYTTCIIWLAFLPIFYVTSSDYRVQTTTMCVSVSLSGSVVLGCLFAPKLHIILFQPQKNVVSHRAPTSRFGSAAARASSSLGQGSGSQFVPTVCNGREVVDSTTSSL

[3] = molecular target: T2, Metabotropic glutamate receptor 3 (Homo sapiens, UniProt Q14832); test: Compound was tested its ability to block 1S,3R-ACPD-induced inhibition of forskolin stimulated cyclic-AMP in non-neuronal cell line expressing human Metabotropic glutamate receptor 3; Agonist; assay type: functional
T2 sequence (Q14832 whole entry): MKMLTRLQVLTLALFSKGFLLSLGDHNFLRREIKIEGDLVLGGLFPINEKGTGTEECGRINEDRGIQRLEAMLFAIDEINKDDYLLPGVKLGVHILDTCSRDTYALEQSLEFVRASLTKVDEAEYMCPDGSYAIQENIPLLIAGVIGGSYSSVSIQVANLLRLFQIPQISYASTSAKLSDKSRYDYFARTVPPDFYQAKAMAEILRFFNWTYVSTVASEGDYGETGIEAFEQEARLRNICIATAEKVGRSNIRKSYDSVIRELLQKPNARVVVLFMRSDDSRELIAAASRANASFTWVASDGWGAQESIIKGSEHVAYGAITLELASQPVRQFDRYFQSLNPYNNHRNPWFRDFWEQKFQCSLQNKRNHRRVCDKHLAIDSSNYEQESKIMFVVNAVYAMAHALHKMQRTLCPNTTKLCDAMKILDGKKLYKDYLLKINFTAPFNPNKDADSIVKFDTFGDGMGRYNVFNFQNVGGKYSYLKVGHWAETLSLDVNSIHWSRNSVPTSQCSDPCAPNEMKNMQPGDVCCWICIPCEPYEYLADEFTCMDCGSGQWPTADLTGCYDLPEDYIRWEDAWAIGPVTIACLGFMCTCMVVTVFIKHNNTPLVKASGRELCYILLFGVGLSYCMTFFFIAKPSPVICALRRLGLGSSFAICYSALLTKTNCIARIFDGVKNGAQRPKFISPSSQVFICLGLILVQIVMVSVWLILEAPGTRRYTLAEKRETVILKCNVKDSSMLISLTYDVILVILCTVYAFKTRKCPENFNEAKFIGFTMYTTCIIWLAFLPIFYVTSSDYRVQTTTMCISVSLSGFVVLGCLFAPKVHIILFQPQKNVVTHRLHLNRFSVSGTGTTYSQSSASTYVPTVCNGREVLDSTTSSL

[4] = molecular target: T1, Metabotropic glutamate receptor 2; test: Ability to block 1S,3R-ACPD-induced inhibition of forskolin stimulated cyclic-AMP in non-neuronal cell line expressing human Metabotropic glutamate receptor 2; assay type: functional
[5] = molecular target: T2, Metabotropic glutamate receptor 3; test: Ability to block 1S,3R-ACPD-induced inhibition of forskolin stimulated cyclic-AMP in non-neuronal cell line expressing human Metabotropic glutamate receptor 3; assay type: functional

**Q.** Which IC50 [1] does the source give for `CCC[C@](N)(C(=O)O)C1C[C@@H]1C(=O)O` (some centres not stated) here?
**A.** Its IC50 is 2100 nM.

**Q.** With `N[C@@](CC1CCCc2ccccc21)(C(=O)O)C1C[C@@H]1C(=O)O` (some centres not stated) as the compound, how does the IC50 [1] read?
**A.** Its IC50 is 230 nM.

**Q.** With `N[C@@](CC1CCCC1)(C(=O)O)C1C[C@@H]1C(=O)O` (some centres not stated) as the compound, how does the IC50 [1] read?
**A.** The IC50 was 1400 nM.

**Q.** For `CCCCCCCC[C@](N)(C(=O)O)C1C[C@@H]1C(=O)O` (some centres not stated), which IC50 [1] is on record?
**A.** Its IC50 is 1700 nM.

**Q.** For `CCCC[C@](N)(C(=O)O)C1C[C@@H]1C(=O)O` (some centres not stated), which IC50 [1] is on record?
**A.** Its IC50 is 1400 nM.

**Q.** With `CCCCC[C@](N)(C(=O)O)C1C[C@@H]1C(=O)O` (some centres not stated) as the compound, how does the IC50 [1] read?
**A.** The IC50 was 1800 nM.

**Q.** For `CC(C)[C@](N)(C(=O)O)C1C[C@@H]1C(=O)O` (some centres not stated), which IC50 [1] is on record?
**A.** The IC50 was greater than 10000 nM.

**Q.** With `N[C@@](CCC1CCCCC1)(C(=O)O)C1C[C@@H]1C(=O)O` (some centres not stated) as the compound, how does the IC50 [1] read?
**A.** Its IC50 is 380 nM.

**Q.** For `CC(C)CC[C@](N)(C(=O)O)C1C[C@@H]1C(=O)O` (some centres not stated), which IC50 [1] is on record?
**A.** Its IC50 is 1100 nM.

**Q.** For `CC(C)CCC[C@](N)(C(=O)O)C1C[C@@H]1C(=O)O` (some centres not stated), which IC50 [1] is on record?
**A.** Its IC50 is 850 nM.

**Q.** Which IC50 [2] does the source give for `N[C@@H](C(=O)O)C1C[C@@H]1C(=O)O` (some centres not stated) here?
**A.** Its IC50 is “Agonist”.

**Q.** And the IC50 [3]?
**A.** The IC50 was “Agonist”.

**Q.** And the IC50 [1]?
**A.** Its IC50 is 470 nM.

**Q.** With `N[C@@](CCc1ccc2ccccc2c1)(C(=O)O)C1C[C@@H]1C(=O)O` (some centres not stated) as the compound, how does the IC50 [1] read?
**A.** The IC50 was 2800 nM.

**Q.** Which IC50 [1] does the source give for `N[C@@](CC1CCOc2ccccc21)(C(=O)O)C1C[C@@H]1C(=O)O` (some centres not stated) here?
**A.** Its IC50 is 630 nM.

**Q.** For `N[C@@](CC1c2ccccc2Oc2ccccc21)(C(=O)O)[C@H]1C[C@@H]1C(=O)O`, which IC50 [1] is on record?
**A.** The IC50 was 10 nM.

**Q.** Which IC50 [4] does the source give for `NC(CC1CCCCC1)(C(=O)O)[C@H]1C[C@@H]1C(=O)O` (some centres not stated) here?
**A.** The IC50 was 1100 nM.

**Q.** What about the IC50 [1] of the same compound?
**A.** The IC50 was 230 nM.

**Q.** What about the IC50 [5] of the same compound?
**A.** The IC50 was 1400 nM.

**Q.** What does the source list for `CCC(N)(C(=O)O)[C@H]1C[C@@H]1C(=O)O` (some centres not stated)?
**A.** IC50 [4]: 6500 nM; IC50 [1]: 2200 nM; IC50 [5]: 2500 nM

**Q.** What does the source list for `Cn1cc(CCC(N)(C(=O)O)[C@H]2C[C@@H]2C(=O)O)c2ccccc21` (some centres not stated)?
**A.** IC50 [4]: 1400 nM; IC50 [1]: 280 nM; IC50 [5]: 1200 nM

**Q.** For `NC(CCc1ccsc1)(C(=O)O)[C@H]1C[C@@H]1C(=O)O` (some centres not stated), which IC50 [4] is on record?
**A.** The IC50 was 1000 nM.

**Q.** And the IC50 [1]?
**A.** Its IC50 is 210 nM.

**Q.** What about the IC50 [5] of the same compound?
**A.** Its IC50 is 570 nM.

**Q.** For `NC(CCc1ccccc1)(C(=O)O)[C@H]1C[C@@H]1C(=O)O` (some centres not stated), which IC50 [4] is on record?
**A.** The IC50 was 850 nM.

**Q.** What about the IC50 [1] of the same compound?
**A.** The IC50 was 320 nM.

**Q.** And the IC50 [5]?
**A.** Its IC50 is 650 nM.

**Q.** For `NC(CCc1cccc2ccccc12)(C(=O)O)[C@H]1C[C@@H]1C(=O)O` (some centres not stated), which IC50 [4] is on record?
**A.** Its IC50 is 240 nM.

**Q.** What about the IC50 [5] of the same compound?
**A.** Its IC50 is 470 nM.

**Q.** For `NC(CCCc1ccccc1)(C(=O)O)[C@H]1C[C@@H]1C(=O)O` (some centres not stated), which IC50 [4] is on record?
**A.** Its IC50 is 1000 nM.

**Q.** What about the IC50 [1] of the same compound?
**A.** Its IC50 is 630 nM.

**Q.** What about the IC50 [5] of the same compound?
**A.** Its IC50 is 550 nM.

**Q.** What does the source list for `NC(CCCCc1ccccc1)(C(=O)O)[C@H]1C[C@@H]1C(=O)O` (some centres not stated)?
**A.** IC50 [4]: 450 nM; IC50 [1]: 2300 nM; IC50 [5]: 2800 nM

**Q.** With `NC(CCC12CC3CC(CC(C3)C1)C2)(C(=O)O)[C@H]1C[C@@H]1C(=O)O` (some centres not stated) as the compound, how does the IC50 [4] read?
**A.** Its IC50 is 240 nM.

**Q.** What about the IC50 [1] of the same compound?
**A.** The IC50 was 200 nM.

**Q.** What about the IC50 [5] of the same compound?
**A.** The IC50 was 760 nM.

**Q.** Which IC50 [4] does the source give for `N[C@@](CC(c1ccccc1)c1ccccc1)(C(=O)O)[C@H]1C[C@@H]1C(=O)O` here?
**A.** Its IC50 is 4360 nM.

**Q.** And the IC50 [1]?
**A.** The IC50 was 240 nM.

**Q.** What about the IC50 [5] of the same compound?
**A.** The IC50 was 280 nM.

**Q.** Which IC50 [1] does the source give for `N[C@@](CC(Cc1ccccc1)Cc1ccccc1)(C(=O)O)C1C[C@@H]1C(=O)O` (some centres not stated) here?
**A.** Its IC50 is greater than 10000 nM.

**Q.** For `C[C@](N)(C(=O)O)C1C[C@@H]1C(=O)O` (some centres not stated), which IC50 [1] is on record?
**A.** The IC50 was 6200 nM.

**Q.** For `N[C@@](CCC1CCNCC1)(C(=O)O)C1C[C@@H]1C(=O)O` (some centres not stated), which IC50 [1] is on record?
**A.** The IC50 was greater than 10000 nM.

**Q.** With `N[C@@](COc1ccccc1)(C(=O)O)C1C[C@@H]1C(=O)O` (some centres not stated) as the compound, how does the IC50 [1] read?
**A.** Its IC50 is 11200 nM.

**Q.** With `N[C@@](Cc1ccccc1)(C(=O)O)C1C[C@@H]1C(=O)O` (some centres not stated) as the compound, how does the IC50 [4] read?
**A.** Its IC50 is greater than 10000 nM.

**Q.** And the IC50 [1]?
**A.** The IC50 was greater than 10000 nM.

**Q.** And the IC50 [5]?
**A.** The IC50 was greater than 10000 nM.

**Q.** Which IC50 [1] does the source give for `CC(C[C@](N)(C(=O)O)C1C[C@@H]1C(=O)O)c1ccccc1` (some centres not stated) here?
**A.** Its IC50 is 200 nM.

**Q.** Which IC50 [4] does the source give for `CC(C)C[C@](N)(C(=O)O)C1C[C@@H]1C(=O)O` (some centres not stated) here?
**A.** Its IC50 is 1600 nM.

**Q.** What about the IC50 [1] of the same compound?
**A.** The IC50 was 700 nM.

**Q.** And the IC50 [5]?
**A.** The IC50 was 1800 nM.

**Q.** Which results are given for `N[C@@](CC1CCC1)(C(=O)O)C1C[C@@H]1C(=O)O` (some centres not stated)?
**A.** IC50 [4]: > 10000 nM; IC50 [1]: 29500 nM; IC50 [5]: > 10000 nM

**Q.** With `N[C@@](CCC1C2CC3CC(C2)CC1C3)(C(=O)O)C1C[C@@H]1C(=O)O` (some centres not stated) as the compound, how does the IC50 [1] read?
**A.** Its IC50 is 550 nM.

**Q.** With `N[C@@](CCCC(c1ccccc1)c1ccccc1)(C(=O)O)C1C[C@@H]1C(=O)O` (some centres not stated) as the compound, how does the IC50 [1] read?
**A.** Its IC50 is 7000 nM.

**Q.** For `N[C@@](CC1c2ccccc2Sc2ccccc21)(C(=O)O)C1C[C@@H]1C(=O)O` (some centres not stated), which IC50 [1] is on record?
**A.** Its IC50 is 19 nM.

**Q.** For `N[C@@](CCC(c1ccccc1)c1ccccc1)(C(=O)O)C1C[C@@H]1C(=O)O` (some centres not stated), which IC50 [4] is on record?
**A.** Its IC50 is greater than 10000 nM.

**Q.** And the IC50 [1]?
**A.** Its IC50 is 7100 nM.

**Q.** What about the IC50 [5] of the same compound?
**A.** The IC50 was greater than 10000 nM.

**Q.** Which IC50 [1] does the source give for `N[C@@](CCc1cccs1)(C(=O)O)C1C[C@@H]1C(=O)O` (some centres not stated) here?
**A.** The IC50 was 580 nM.

**Q.** Which IC50 [1] does the source give for `N[C@](C(=O)O)(C1Cc2ccccc2C1)C1C[C@@H]1C(=O)O` (some centres not stated) here?
**A.** Its IC50 is greater than 10000 nM.
